Screen size: about 97,000 compounds; about 770 (0.79%) were called active. The sample as a whole holds a higher share of actives than the screen did. A number with no mark means an inactive call.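 How the source made its calls: active means inhibition above the screen-wide mean plus 3 SD (cut at about 35% in these data); inactive means the rest.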
Target: Protein Rev (Human immunodeficiency virus type 1 group M subtype B (isolate WMJ22)) (UniProt P05866)
Assay: HIV-1 Rev-RRE binding inhibitors, primary screen, biochemical, FRET, protein-RNA interaction (AID 704);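 further: 0% = median DMSO wells and 100% = median Neomycin B control wells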
Conditions: Rev peptide-RRE RNA binding, at 8 µM, active compounds read high
Summary of the method: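 Test system – labelled RRE RNA duplex and labelled Rev peptide · Signal – fluorescein-to-Cy5 FRET, 480 nm excitation · Evaluation – % inhibition of FRET ratio versus controls · Benchmarks – DMSO low control, neomycin B high control · Incubation – 5 min RNA-compound premix plus 15 min binding step, 25 °C · Medium – HEPES pH 7.5 salt buffer with EDTA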

Sequence of Protein Rev (Human immunodeficiency virus type 1 group M subtype B (isolate WMJ22)) (P05866 whole entry, looked up): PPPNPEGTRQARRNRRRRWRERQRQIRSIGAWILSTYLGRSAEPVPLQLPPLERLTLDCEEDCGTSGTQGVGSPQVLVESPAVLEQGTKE

Row | Compound | inhibition
1 | Cc1cc2c(c(=O)n1Cc1ccco1)C(c1ccccc1)C(C#N)=C(N)O2 (stereo not drawn) | 7.8%
2 | Cc1ccc(-c2nnc(C)c(N3CC(C)OC(C)C3)n2)cc1 (stereo not drawn) | 5.11%
3 | CCN(CC)c1ccc2cc(C(=O)O)c(=O)oc2c1 | 11%
4 | CCc1nnc(NC(=O)c2nc3nccc(C)n3n2)s1 | 12.3%
5 | COc1ccccc1NC(=O)C1=C(C)NC2=C(C(=O)CCC2)C1c1ccc(C)o1 (stereo not drawn) | -3.73%
6 | COc1ccc(Nc2nc(=O)[nH]nc2C)cc1 | 4.41%
7 | Cc1cc(=O)oc(C)c1C(=O)NCc1ccc(F)cc1 | 8.7%
8 | COc1ccc(C2CC(c3ccc(C)cc3)Nc3nc(N)nn32)cc1 (stereo not drawn) | 3.26%
9 | Cc1nn(-c2ccccn2)c2c1C(c1ccncc1)C1=C(CC(C)(C)CC1=O)N2 (stereo not drawn) | 12.1%
10 | COc1ccc(CN(CC(=O)NC2CCCC2)C(=O)CCC(=O)Nc2cc(C)on2)cc1 | -2.37%
11 | Cc1cccc(-c2nc3c(c(SCC(=O)N4CCOCC4)n2)CCCC3)c1 | 12.4%
12 | Oc1ccc(-c2onc3ccc(Cl)cc23)cc1 | 47.9% (active)
13 | O=C(O)c1ccccc1NC(=S)NC(NC(=O)c1ccccc1[N+](=O)[O-])C(Cl)(Cl)Cl (stereo not drawn) | -3.09%
14 | CC(C)c1cc(C(N)=O)c(NC(=O)c2cccc(COc3ccc(Br)cc3)c2)s1 | 15.9%
15 | OC(COc1ccc2c(c1)CCC2)CN1CCN(c2cccc(Cl)c2)CC1 (stereo not drawn) | 13.2%
16 | O=C(NCc1cccnc1)c1cccnc1Sc1ccc(Cl)cc1 | 5.95%
17 | CN(C)c1ccc(/C=C2\NC(=S)N(Cc3ccccc3)C2=O)cc1 | 136% [fluorescence artefact?] (active)
18 | COc1ccc(-n2nnnc2SCc2nc(N)nc(N3CCOCC3)n2)cc1 | 8.05%
19 | O=C(CN1C(=O)NC2(CCCC2)C1=O)Nc1ccc(F)c(F)c1F | 6.86%
20 | Cc1cc(C)cc(OCC(=O)NNC(=O)c2cc3ccccc3oc2=O)c1 | 3.32%
21 | O=C(Cc1c[nH]c2ccccc12)OCCOC(=O)Cc1c[nH]c2ccccc12 | 3.26%
22 | Clc1ccc(-c2cc(COc3ccccc3)no2)cc1Cl | 17.6%
23 | CCOC(=O)c1cnn(Cc2ccccc2Cl)c1N | 3.78%
24 | Cn1nc(C(F)(F)F)c(C(=O)Nc2cccc(C(F)(F)F)c2)c1SCc1ccc(Cl)cc1 | 9.7%

Row | Compound | inhibition
25 | CCOC(=O)c1c(NC(=S)Nc2ccccc2)sc2c1CCN(C)C2 | 103% [fluorescence artefact?] (active)
26 | OC(COCCC12CC3CC(CC(C3)C1)C2)CN1CCCCC1 (stereo not drawn) | -1.79%
27 | CCOC(=O)c1cc(C#N)c(N2CCCCC2)nc1-c1ccccc1 | 14.6%
28 | CN1/C(=C\C(=O)c2oc3ccccc3c2N)C(C)(C)c2ccccc21 | 6.51%
29 | CC(=O)Oc1ccc(NC(=O)CCC2CCCCC2)c(C(=O)O)c1 | -1.47%
30 | CC(=O)c1ccc(S(=O)(=O)N2CCN(c3nc4c(C)c(C)ccc4cc3C#N)CC2)cc1 | 9.9%
31 | Cc1cccc(C)c1N1CCN(S(=O)(=O)N2CCOCC2)CC1 | 8.84%
32 | CCC(c1nnnn1C(C)(C)C)N(Cc1cc2cccc(C)c2n2nnnc12)C1CCCC1 (stereo not drawn) | 7.78%
33 | COc1ccc(CCNC(=S)NC(=O)/C=C/c2ccc(C)cc2)cc1OC | -2.76%
34 | Oc1ccc2ccc3cccc[n+]3c2c1 | 120% [fluorescence artefact?] (active)
35 | CN1OC(COC(=O)c2ccc(Cl)cc2)CC1c1ccccc1 (stereo not drawn) | 7.44%
36 | CCCn1c(O)c(CN2CCCC(C)C2)c(C)c(C#N)c1=O (stereo not drawn) | 42.6% (active)
37 | O=C(/C=C/c1cc2c(cc1Br)OCO2)NCc1ccc(Cl)cc1 | 7.84%
38 | CCOC(=O)C1=C(CN2CCc3ccccc32)NC(=O)NC1c1ccc(Cl)cc1 (stereo not drawn) | 10.3%
39 | Cc1c(C#N)c(NC(=O)c2ccccc2)n(Cc2ccccc2)c1C | 2.3%
40 | Cc1c(C(=O)OC(C)C)sc(NC(=O)c2cccnc2)c1C#N | 27.8%
41 | CCOc1cc(/C=C2/N=C(c3ccc(C(C)(C)C)cc3)OC2=O)cc(Cl)c1OS(C)(=O)=O | -2.97%
42 | CC1CN(c2nc(-c3ccccc3)nnc2-c2ccccc2)CC(C)O1 (stereo not drawn) | 8.23%
43 | CCOCN(C(=O)Cn1c(C(C)O)nc2ccccc21)c1c(C)cccc1CC (stereo not drawn) | 2.37%
44 | CCOCc1nnc(NC(=O)CSc2ccc(C)cc2)s1 | 6.99%
45 | COc1cccc(OC)c1C(=O)Nc1ccc(N2CCCCC2)cc1 | 4.3%
46 | CCNCCC(=O)N1c2ccccc2Sc2ccc(NC(=O)OCC)cc21 | -4.36%
47 | CCC(=O)N(Cc1ccccc1)c1ccccn1 | 7.11%
48 | COc1ccc(-c2cc(C3CCN(c4ncccc4[N+](=O)[O-])CC3)[nH]n2)cc1 | 15.1%

Row | Compound | inhibition
49 | Cc1[nH]c2ccccc2c1C(=O)COC(=O)C(C)C | 2.32%
50 | Cc1[nH]n(-c2ccccc2)c(=O)c1CCOC(=O)c1ccc(C(F)(F)F)cc1 | 3.64%
51 | CC1CCN(C(=O)CN(c2ccc(Oc3ccccc3)cc2)S(C)(=O)=O)CC1 | 2.29%
52 | Cc1cc(N2CCN(S(=O)(=O)c3ccc(C)c(C)c3)CC2)c2ccccc2n1 | 16.5%
53 | COc1ccc(CNC(=O)C2CCC(CNc3c(N4CCOCC4)c(=O)c3=O)CC2)cc1 (stereo not drawn) | -0.22%
54 | CCCN1CC=C2C(C#N)=C(N)C(C#N)(C#N)C(c3cc(OC)ccc3OC)C2C1 (stereo not drawn) | 71.8% (active)
55 | CCOC(=O)CSc1ncc(-c2cccc(Cl)c2)cn1 | 8.5%
56 | CS(=O)(=O)c1ccc2c(c1)SC1=NC(=O)/C(=C/c3ccco3)C(=N)N12 | 36.1% (active)
57 | CC(C)=C1SC(N2CCN(c3cccc(C)c3)CC2)=NC1=O | 3.88%
58 | O=C(C1=C(O)C(=O)N(c2ncccn2)C1c1cccs1)c1ccco1 (stereo not drawn) | 46.5% (active)
59 | CCOc1ccc2c(c1)C(c1ccc(C)cc1)=NNC(c1ccc(C)cc1)=N2 | -0.68%
60 | CC(C)c1ccc(C(=O)NCCCc2ccccc2)cc1 | 16.8%
61 | CCOc1nnc(C)c2c(C)n(-c3cccc(Cl)c3)nc12 | 53.5% (active)
62 | CCCCNC(=O)OC(C)CNC(=O)OC (stereo not drawn) | -1.24%
63 | Cc1nnc(NC(=O)Cn2c(=O)sc3ccccc32)s1 | 2.18%
64 | CCCCCCNC(=O)CSc1nccn1Cc1ccccc1 | 1.79%
65 | O=C(Nc1nccs1)C1CCN(S(=O)(=O)c2ccc(Cl)c(C(F)(F)F)c2)CC1 | 11.3%
66 | COc1ccc(CNC(=O)c2c(C)cc(=O)oc2C)cc1OC | 10.2%
67 | CCN(CC)C(=O)CSc1nnc(C2CCCCC2)o1 | -0.19%
68 | Cc1ccc(NC(=O)Nc2ccc3oc(C)nc3c2)cc1 | 7.33%
69 | CC(C)C[C@@H](N)c1nnc(SCC(=O)c2ccc(Cl)cc2)o1 | 6.78%
70 | CCN(CC)c1ccc(/C=N/Nc2nc(C)cc(=O)[nH]2)cc1 | 15.3%
71 | CCOc1ccc(CN(Cc2ccco2)S(=O)(=O)c2ccc(-n3cnnn3)c(OC)c2)cc1 | 18.6%
72 | COC(=O)c1sccc1-n1cccc1C(=O)C(=O)N1CCCCC1 | 4.4%

Row | Compound | inhibition
73 | CN1/C(=c2/s/c(=C3/C(=O)N(c4ccccc4)NC3=Nc3ccccc3)n(C)c2=O)C(C)(C)c2ccccc21 | 96.1% [fluorescence artefact?] (active)
74 | Cc1noc(C)c1C(=O)OCC(=O)/C=C1\N(C)c2ccccc2C1(C)C | 2.24%
75 | CCOC(=O)c1c(NC(=S)NC(=O)c2ccco2)sc2c1CCCC2 | 0.19%
76 | Cc1ccc(C)c(NC(=O)C2Cc3ccccc3CN2C(=O)OCc2ccccc2)c1 (stereo not drawn) | 15.4%
77 | C=CCc1ccc(OCCOc2cccc(/C=N/n3cnnc3)c2)c(OC)c1 | -0.22%
78 | CCOc1ccc(NC(=O)N(CC(C)C)CC(C)C)cc1 | 7.89%
79 | Cc1cccc(NC(=O)CSc2nc3c(c(=O)[nH]2)CCCC3)c1C | 5.45%
80 | Cc1ccc(S(=O)(=O)/N=C(/Nc2ccccn2)c2ccc(Cl)cc2)cc1 | 3.03%
81 | COC(=O)C(C)n1cnc2c(nnn2-c2cccc(Cl)c2)c1=O (stereo not drawn) | 3.58%
82 | COC(=O)C1=C(C)NC2=C(C(=O)c3ccccc32)C1c1ccc(-c2ccc(C(=O)O)cc2)o1 (stereo not drawn) | 41.7% (active)
83 | O=c1cc(C(F)(F)F)[nH]c(=O)n1C1CCCCC1 | 8.66%
84 | O=C1CSC(c2ccccc2)N1c1nc(-c2ccc(Cl)cc2Cl)cs1 (stereo not drawn) | 11.2%
85 | COc1cc(C(=O)OC(C)C(=O)NCC2CCCCC2)cc(NC(=O)c2ccco2)c1OC (stereo not drawn) | -0.95%
86 | Clc1ccc2c(c1)C1=C(C(c3ccncc3)O2)C(c2ccc(Br)cc2)n2ncnc2N1 (stereo not drawn) | -1.15%
87 | CC(C)OC(=O)CN1C(=O)C(=O)c2ccccc21 | 9.74%
88 | CS(=O)(=O)N1CCN(c2cccc(Cl)n2)CC1 | 3.87%
89 | CCOC(=O)c1[nH]c2ccc(C)cc2c1N=C(C)N(C)C | 7.68%
90 | O=C(c1cc2c(s1)CCC2)N1CCN(c2ccccc2)CC1 | -4.48%
91 | O=c1c2ccccc2nc2n1C(CSc1ccc(Cl)cc1)CN2 (stereo not drawn) | 6.92%
92 | CCCCCCc1cc2cc(-c3nnc(-c4cccc(OC)c4)o3)c(=O)oc2cc1O | 126% [fluorescence artefact?] (active)
93 | CC(C)(C)n1nnnc1C(c1ccc(Cl)cc1)N1CCSCC1 (stereo not drawn) | 3.16%

— PubChem BioAssay AID704 (The Scripps Research Institute Molecular Screening Center, 2007)
